From ChEMBL document CHEMBL5674880 (PLoS One, 2018)
Each block holds one compound with its values, some of them ahead of it.

Key:
[1] = system: MC-IXC; assay: Antiproliferative activity against human MC-IXC cells after 10 days; type: functional, cell-based; details: 240 h
How it was run: (§1)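 Broad cancer cell line panel (Eurofins Oncopanel, about 240 lines; mycoplasma negative, STR verified) grown in 2D culture and exposed to compound in a 10-day proliferation assay. The top concentration was 10 μM for the SMYD2 inhibitor series and 25 μM for the SMYD3 inhibitor. The proliferative IC50 is taken from concentration-response data, each value the mean of three biological replicates.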

[2] = system: SW48; assay: Antiproliferative activity against human SW48 cells after 10 days; type: functional, cell-based; details: SW48, 240 h
[3] = system: FaDu; assay: Antiproliferative activity against human FaDu cells after 10 days; type: functional, cell-based; details: 240 h
How it was run: (§2)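 10-day 2D proliferation screen of a broad cancer cell panel (about 240 lines, Eurofins Oncopanel). All lines were mycoplasma negative and STR verified. Compounds were dosed up to a top concentration of 10 μM or 25 μM, depending on the inhibitor. Anti-proliferative IC50 values are the average of three biological replicates.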

[4] = system: HCT-116; assay: Antiproliferative activity against human HCT-116 cells after 10 days; type: functional, cell-based; details: HCT-116, 240 h; how it was run: as §2
[5] = system: CAKI-1; assay: Antiproliferative activity against human CAKI-1 cells after 10 days; type: functional, cell-based; details: CAKI-1, 240 h
How it was run: (§3)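 Tested as part of a 240-line cancer cell panel (Eurofins Oncopanel); all lines were mycoplasma-negative and STR-verified. Cells were exposed to a compound concentration series in 2D culture for 10 days. The highest concentration was 10 μM or 25 μM, depending on the inhibitor. Antiproliferative IC50 was derived from the mean of three biological replicates.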

[6] = system: SK-LMS-1; assay: Antiproliferative activity against human SK-LMS-1 cells after 10 days; type: functional, cell-based; details: SK-LMS-1, 240 h
[7] = system: U-87 MG; assay: Antiproliferative activity against human U-87MG cells after 10 days; type: functional, cell-based, U-87MG ATCC; details: 240 h
[8] = system: SNU-5; assay: Antiproliferative activity against human SNU-5 cells after 10 days; type: functional, cell-based; details: SNU-5, 240 h
[9] = system: WiDr; assay: Antiproliferative activity against human WiDr cells after 10 days; type: functional, cell-based; details: 240 h
[10] = Antiproliferative activity against human KHOS-240S cells after 10 days; type: functional, cell-based; details: 240 h; how it was run: as §1
[11] = system: JEG-3; assay: Antiproliferative activity against human JEG-3 cells after 10 days; type: functional, cell-based; details: JEG-3, 240 h
How it was run: (§4)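 Cell lines run in the Eurofins Oncopanel broad cancer panel, all mycoplasma-negative and STR-verified. Cells were exposed to a compound concentration series in a 10-day proliferation assay, and an anti-proliferative IC50 was derived. Values are the mean of three biological replicates.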

[12] = system: SW1088; assay: Antiproliferative activity against human SW1088 cells after 10 days; type: functional, cell-based; details: SW1088, 240 h
[13] = system: RPMI-8226; assay: Antiproliferative activity against human RPMI-8226 cells after 10 days; type: functional, cell-based; details: RPMI-8226, 240 h
[14] = system: NCI-H441; assay: Antiproliferative activity against human NCI-H441 cells after 10 days; type: functional, cell-based; details: NCI-H441, 240 h; how it was run: as §1
[15] = system: SNU-16; assay: Antiproliferative activity against human SNU-16 cells after 10 days; type: functional, cell-based; details: SNU-16, 240 h
[16] = system: OE33; assay: Antiproliferative activity against human OE33 cells after 10 days; type: functional, cell-based; details: OE33, 240 h; how it was run: as §1
[17] = system: AN3-CA; assay: Antiproliferative activity against human AN3-CA cells after 10 days; type: functional, cell-based; details: 240 h; how it was run: as §3
[18] = system: HT1197; assay: Antiproliferative activity against human HT1197 cells after 10 days; type: functional, cell-based; details: HT1197, 240 h; how it was run: as §4
[19] = system: SCaBER; assay: Antiproliferative activity against human SCaBER cells after 10 days; type: functional, cell-based; details: 240 h
[20] = system: DMS-53; assay: Antiproliferative activity against human DMS-53 cells after 10 days; type: functional, cell-based; details: DMS-53, 240 h; how it was run: as §2
[21] = system: CGTH-W-1; assay: Antiproliferative activity against human CGTH-W-1 cells after 10 days; type: functional, cell-based; details: CGTH-W-1, 240 h; how it was run: as §3
[22] = system: SHP77; assay: Antiproliferative activity against human SHP77 cells after 10 days; type: functional, cell-based; details: SHP77, 240 h
[23] = system: DU-145; assay: Antiproliferative activity against human DU-145 cells after 10 days; type: functional, cell-based; details: DU-145, 240 h; how it was run: as §2
[24] = system: RD; assay: Antiproliferative activity against human RD cells after 10 days; type: functional, cell-based; details: 240 h; how it was run: as §1
[25] = system: HCT-8; assay: Antiproliferative activity against human HCT-8 cells after 10 days; type: functional, cell-based; details: HCT-8, 240 h; how it was run: as §2
[26] = system: SH-4; assay: Antiproliferative activity against human SH-4 cells after 10 days; type: functional, cell-based; details: SH-4, 240 h
[27] = system: Malme-3M; assay: Antiproliferative activity against human Malme-3M cells after 10 days; type: functional, cell-based; details: 240 h; how it was run: as §1
[28] = system: AU565; assay: Antiproliferative activity against human AU565 cells after 10 days; type: functional, cell-based; details: AU565, 240 h; how it was run: as §3
[29] = system: COLO 205; assay: Antiproliferative activity against human COLO 205 cells after 10 days; type: functional, cell-based; details: COLO 205, 240 h; how it was run: as §3
[30] = system: SW-403; assay: Antiproliferative activity against human SW403 cells after 10 days; type: functional, cell-based; details: SW-403, 240 h
[31] = system: MOLT-3; assay: Antiproliferative activity against human MOLT-3 cells after 10 days; type: functional, cell-based; details: MOLT-3, 240 h; how it was run: as §1
[32] = system: EFM-19; assay: Antiproliferative activity against human EFM-19 cells after 10 days; type: functional, cell-based; details: EFM-19, 240 h; how it was run: as §2
[33] = system: MHH-PREB-1; assay: Antiproliferative activity against human MHH-PREB-1 cells after 10 days; type: functional, cell-based; details: MHH-PREB-1, 240 h; how it was run: as §1
[34] = system: CFPAC-1; assay: Antiproliferative activity against human CFPAC-1 cells after 10 days; type: functional, cell-based; details: CFPAC-1, 240 h; how it was run: as §3
[35] = system: Hs-578T; assay: Antiproliferative activity against human Hs 578T cells after 10 days; type: functional, cell-based; details: 240 h; how it was run: as §2
[36] = system: NCI-H295R; assay: Antiproliferative activity against human NCI-H295R cells after 10 days; type: functional, cell-based; details: 240 h; how it was run: as §1
[37] = Antiproliferative activity against human CEM/C1 cells after 10 days; type: functional, cell-based; details: CEM/C1, 240 h; how it was run: as §3
[38] = system: Raji; assay: Antiproliferative activity against human Raji cells after 10 days; type: functional, cell-based; details: 240 h
[39] = system: U2OS; assay: Antiproliferative activity against human U2OS cells after 10 days; type: functional, cell-based; details: 240 h
[40] = system: BT-20; assay: Antiproliferative activity against human BT-20 cells after 10 days; type: functional, cell-based; details: BT-20, 240 h; how it was run: as §3
[41] = system: NCI-H292; assay: Antiproliferative activity against human NCI-H292 cells after 10 days; type: functional, cell-based; details: NCI-H292, 240 h; how it was run: as §1
[42] = system: NCI-H596; assay: Antiproliferative activity against human NCI-H596 cells after 10 days; type: functional, cell-based; details: NCI-H596, 240 h; how it was run: as §1
[43] = system: T-24; assay: Antiproliferative activity against human T24 cells after 10 days; type: functional, cell-based; details: T-24, 240 h
[44] = system: DMS-273; assay: Antiproliferative activity against human DMS-273 cells after 10 days; type: functional, cell-based; details: DMS-273, 240 h; how it was run: as §2
[45] = system: HT-3; assay: Antiproliferative activity against human HT-3 cells after 10 days; type: functional, cell-based; details: HT-3, 240 h; how it was run: as §2
[46] = system: MeWo; assay: Antiproliferative activity against human MeWo cells after 10 days; type: functional, cell-based; details: 240 h; how it was run: as §1
[47] = system: AGS; assay: Antiproliferative activity against human AGS cells after 10 days; type: functional, cell-based; details: 240 h; how it was run: as §3
[48] = system: BeWo; assay: Antiproliferative activity against human BeWo cells after 10 days; type: functional, cell-based; details: 240 h; how it was run: as §3
[49] = system: BHT-101; assay: Antiproliferative activity against human BHT-101 cells after 10 days; type: functional, cell-based; details: BHT-101, 240 h; how it was run: as §3
[50] = system: K562; assay: Antiproliferative activity against human K562 cells after 10 days; type: functional, cell-based; details: K562, 240 h; how it was run: as §1

- IC50 [2]: 1350 nM
- IC50 [4]: 2660 nM
- IC50 [6]: 2410 nM
- IC50 [7]: 2850 nM
- IC50 [8]: 3320 nM
- IC50 [12]: 1180 nM
- IC50 [13]: 1560 nM
- IC50 [14]: 5630 nM
- IC50 [15]: 993 nM
- IC50 [23]: 4130 nM
- IC50 [25]: 2520 nM
- IC50 [29]: 944 nM
- IC50 [30]: 3120 nM
- IC50 [31]: 1360 nM
- IC50 [36]: 4840 nM
- IC50 [38]: 1590 nM
- IC50 [39]: 1680 nM
- IC50 [40]: 3350 nM
- IC50 [41]: 2690 nM
- IC50 [42]: 2950 nM
- IC50 [47]: 1270 nM
- IC50 [50]: 3210 nM
SMILES: Cc1cn(CCN2CCN(c3ccccc3-c3cc(C#N)cc(C(=O)NCCCN4CCCC4)c3)CC2)c2ccccc12
- IC50 [1]: 1920 nM
- IC50 [3]: 2360 nM
- IC50 [5]: 2790 nM
- IC50 [9]: 838 nM
- IC50 [10]: 1310 nM
- IC50 [11]: 1500 nM
- IC50 [16]: 2000 nM
- IC50 [17]: 2420 nM
- IC50 [18]: 1560 nM
- IC50 [19]: 1500 nM
- IC50 [20]: 3170 nM
- IC50 [21]: 2870 nM
- IC50 [22]: 1650 nM
- IC50 [24]: 954 nM
- IC50 [26]: 1150 nM
- IC50 [27]: 2400 nM
- IC50 [28]: 1250 nM
- IC50 [32]: 2680 nM
- IC50 [33]: 1060 nM
- IC50 [34]: 1480 nM
- IC50 [35]: 6140 nM
- IC50 [37]: 1270 nM
- IC50 [43]: 2940 nM
- IC50 [44]: 987 nM
- IC50 [45]: 3270 nM
- IC50 [46]: 1980 nM
- IC50 [48]: 2880 nM
- IC50 [49]: 1430 nM

- IC50 [2]: > 10000 nM
- IC50 [4]: > 10000 nM
- IC50 [6]: > 10000 nM
- IC50 [7]: > 10000 nM
- IC50 [8]: > 10000 nM
- IC50 [12]: > 10000 nM
- IC50 [13]: > 10000 nM
- IC50 [14]: > 10000 nM
- IC50 [15]: > 10000 nM
- IC50 [23]: > 10000 nM
- IC50 [25]: > 10000 nM
- IC50 [29]: > 10000 nM
- IC50 [30]: > 10000 nM
- IC50 [31]: > 10000 nM
- IC50 [36]: > 10000 nM
- IC50 [38]: > 10000 nM
- IC50 [39]: > 10000 nM
- IC50 [40]: > 10000 nM
- IC50 [41]: > 10000 nM
- IC50 [42]: > 10000 nM
- IC50 [47]: > 10000 nM
- IC50 [50]: > 10000 nM
SMILES: O=C(NC1CN(Cc2cnn(Cc3ccccc3)c2)C1)c1cn(C2CC2)nn1
- IC50 [1]: > 10000 nM
- IC50 [3]: > 10000 nM
- IC50 [5]: > 10000 nM
- IC50 [9]: > 10000 nM
- IC50 [10]: > 10000 nM
- IC50 [11]: > 10000 nM
- IC50 [16]: > 10000 nM
- IC50 [17]: > 10000 nM
- IC50 [18]: > 10000 nM
- IC50 [19]: > 10000 nM
- IC50 [20]: > 10000 nM
- IC50 [21]: > 10000 nM
- IC50 [22]: > 10000 nM
- IC50 [24]: > 10000 nM
- IC50 [26]: > 10000 nM
- IC50 [27]: > 10000 nM
- IC50 [28]: > 10000 nM
- IC50 [32]: > 10000 nM
- IC50 [33]: > 10000 nM
- IC50 [34]: > 10000 nM
- IC50 [35]: > 10000 nM
- IC50 [37]: > 10000 nM
- IC50 [43]: > 10000 nM
- IC50 [44]: > 10000 nM
- IC50 [45]: > 10000 nM
- IC50 [46]: > 10000 nM
- IC50 [48]: > 10000 nM
- IC50 [49]: > 10000 nM
